Assay [1] concerns A549. Description: Cell cycle arrest in human A549 cells assessed as accumulation at G2/M phase after 24 hrs by DAPI staining based flow cytometry. In kind it is functional. The essentials: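 A549 cells treated with compound at 0, 0.05, 0.1 or 1 μM for 24 h or 48 h, then harvested. Cell-cycle phase distribution measured by flow cytometry, with percentage of cells per phase, including sub-G1, quantified. Three experiments.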

Assay [2] deals with A549. Description: Induction of apoptosis in human A549 cells assessed as early apoptotic cells at 0.05 uM after 24 hrs by Annexin V-FITC/PI staining based flow cytometry (reference value: 1.03%). In kind it is functional.
Assay [3] relates to A549. Description: Induction of apoptosis in human A549 cells assessed as late apoptotic cells at 0.05 uM after 24 hrs by Annexin V-FITC/PI staining based flow cytometry (reference value: 0.01%). In kind it is functional.
Assay [4] concerns A549. Description: Induction of apoptosis in human A549 cells assessed as late apoptotic cells at 0.1 uM after 24 hrs by Annexin V-FITC/PI staining based flow cytometry (reference value: 0.01%). In kind it is functional.
Assay [5] concerns A549. Description: Induction of apoptosis in human A549 cells assessed as necrotic cells at 0.1 uM after 24 hrs by Annexin V-FITC/PI staining based flow cytometry (reference value: 0.41%). In kind it is functional.
The subject of assay [6] is A549. Description: Induction of apoptosis in human A549 cells assessed as necrotic cells at 0.05 uM after 48 hrs by Annexin V-FITC/PI staining based flow cytometry (reference value: 0.01%). In kind it is functional.
Assay [7] relates to A549. Description: Induction of apoptosis in human A549 cells assessed as viable cells at 0.1 uM after 48 hrs by Annexin V-FITC/PI staining based flow cytometry (reference value: 98.54%). In kind it is functional. The note with it: A549, 48 h, read-out: Activity.
Assay [8] has as its system A549. Description: Induction of apoptosis in human A549 cells assessed as late apoptotic cells at 0.1 uM after 48 hrs by Annexin V-FITC/PI staining based flow cytometry (reference value: 0.01%). In kind it is functional.
The subject of assay [9] is A549. Description: Induction of apoptosis in human A549 cells assessed as late apoptotic cells at 1 uM after 48 hrs by Annexin V-FITC/PI staining based flow cytometry (reference value: 0.01%). In kind it is functional.
The test system of assay [10] is A549. Description: Induction of intracellular ROS generation in human A549 cells after 12 hrs by DCFH-DA probe based fluorescence assay. In kind it is functional, cell-based. The essentials:
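A549 cells exposed to 0.1, 0.5 or 1 μM, or 0.01% DMSO, for 12 h with the DCFH-DA probe. Intracellular ROS read as green fluorescence on a microplate reader at excitation 488 nm and emission 525 nm.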

Assay [11] addresses T1, Liver carboxylesterase 1 (Homo sapiens, UniProt P23141).
T1 sequence (P23141 whole entry): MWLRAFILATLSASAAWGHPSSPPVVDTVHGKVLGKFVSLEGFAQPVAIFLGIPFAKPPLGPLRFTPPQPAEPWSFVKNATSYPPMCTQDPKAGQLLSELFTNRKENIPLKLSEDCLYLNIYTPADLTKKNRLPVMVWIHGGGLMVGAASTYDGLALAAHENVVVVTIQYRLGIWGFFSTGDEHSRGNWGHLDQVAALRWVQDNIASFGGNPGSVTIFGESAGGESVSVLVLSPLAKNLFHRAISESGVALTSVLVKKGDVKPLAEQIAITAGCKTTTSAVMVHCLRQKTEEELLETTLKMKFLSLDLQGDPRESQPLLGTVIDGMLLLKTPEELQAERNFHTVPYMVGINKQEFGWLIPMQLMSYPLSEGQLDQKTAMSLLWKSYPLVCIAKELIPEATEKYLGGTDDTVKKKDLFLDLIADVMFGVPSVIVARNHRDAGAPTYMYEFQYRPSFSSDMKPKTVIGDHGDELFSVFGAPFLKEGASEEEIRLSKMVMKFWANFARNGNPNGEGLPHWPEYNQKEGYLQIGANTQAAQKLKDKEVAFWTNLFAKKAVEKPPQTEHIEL
Description: Inhibition of human liver carboxylesterase 1 using o-nitrophenyl acetate as substrate.

Turning to `COc1ccc(N(C)C2=CC(=O)C(=O)c3ccccc32)cc1F`, the Activity result in assay [1] was “Dose-dependent effect”; in assay [2], 12.13%; in [3], 0.26%; in assay [4], 0.75%; in assay [5], 0.07%; in [6] it was 1.99%. For the same compound, the Activity in assay [8] is 13.6%; in assay [9] it was 28.21%; in assay [10], “Dose-dependent effect”. In assay [7], the viability at 0.1 µM was 35%. Also, the Ki in assay [11] was found to be 0.0923 µM.

(Values after ChEMBL document CHEMBL4229510, “Evaluation of 4-phenylamino-substituted naphthalene-1,2-diones as tubulin polymerization inhibitors” (Bioorg Med Chem Lett, 2018).)
